An excerpt weighted towards active compounds, which were near 3.4% of everything screened.
SIRT5 block: sirtuin-5 (human) deacylase inhibition; 1.1% of 330,000 active; Purified SirT5, succinyl-peptide AMC, trypsin-coupled fluorescence; AID 652115; inhibition, % at 15 µM; Q9NXA8; in the data active = inhibition above about 15%; inconclusive = no clear call, values can overlap the other calls
S100A4 MyoIIA: inhibitors of human S100A4 binding to myosin IIA peptide; P26447; S100A4/TAMRA-MyoIIA peptide fluorescence polarization; inhibition, % at 10.7 µM; 0.14% of 360,000 active;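 active = mean inhibition of at least 70% across replicates, with every replicate also reaching that level; inconclusive = mean inhibition reaches 70% but some replicates fall short; inactive = mean inhibition below 70%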
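Test system: S100A4 monomer protein; Medium: HEPES pH 7.2 with CaCl2, KCl, NaCl, DTT, Triton; Probe or stimulus: TAMRA-labelled myosin IIA heavy-chain peptide probe, 5 nM; Doses: one dose per compound; Times: polarization read 5 min after assay mix addition, stable 5–60 min; Benchmarks: neutral control DMSO, positive control TFP.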
E-selectin induc: E-selectin induction on HUVECs. P16581. HUVEC E-selectin immunofluorescence imaging; normalized: neutral wells 0, TNF-alpha wells 100. activation, % at 7.58 µM. 0.37% of 260,000 active. AID 686992;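 active = mean E-selectin-positive cell signal at least 10% of the positive control, reached in at least 60% of replicates, without over 20% cell loss; inconclusive = no rule given, readout overlaps actives, possibly toxicity-flagged; inactive = the rest, including those meeting only one limit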
Target sequence (P16581 whole entry, looked up): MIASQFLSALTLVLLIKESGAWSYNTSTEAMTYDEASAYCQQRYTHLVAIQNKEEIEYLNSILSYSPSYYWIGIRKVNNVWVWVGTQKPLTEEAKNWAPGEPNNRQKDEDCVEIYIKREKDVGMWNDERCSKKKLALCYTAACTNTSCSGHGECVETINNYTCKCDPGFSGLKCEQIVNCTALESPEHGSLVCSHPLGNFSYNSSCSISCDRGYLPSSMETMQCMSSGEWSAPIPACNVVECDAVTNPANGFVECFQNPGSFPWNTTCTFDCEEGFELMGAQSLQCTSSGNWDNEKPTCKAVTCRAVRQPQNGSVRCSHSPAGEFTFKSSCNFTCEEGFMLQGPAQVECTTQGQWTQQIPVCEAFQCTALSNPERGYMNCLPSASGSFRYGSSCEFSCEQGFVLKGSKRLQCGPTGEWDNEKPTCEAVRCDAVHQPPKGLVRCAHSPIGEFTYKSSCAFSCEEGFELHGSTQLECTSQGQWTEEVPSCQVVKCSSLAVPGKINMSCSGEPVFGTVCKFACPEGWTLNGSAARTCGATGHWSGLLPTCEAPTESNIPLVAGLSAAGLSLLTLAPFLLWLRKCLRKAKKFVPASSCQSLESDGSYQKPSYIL
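material = human umbilical vein endothelial cells (HUVEC), E-selectin induction | quantity = 3,000 cells/well | medium = EGM-2 growth medium on 0.1% gelatin-coated wells | technique = immunofluorescence imaging | read-out basis = % PE-positive cells | control set = TNF-alpha positive control, DMSO neutral control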
rRNA inh HTS: selective bacterial rRNA inhibition in E. coli. E. coli WT GFP vs humanized-ribosome RFP mutants, fluorescence, 24 h; active compounds read low; DMSO median 0, no signal -100. GFP signal change (wild-type ribosome), % (no concentration beside the values). 1.6% of 350,000 active;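 active = significant combined selectivity score with lowered wild-type GFP, culture density cut under 30%, mutant RFP and density less affected; inactive = any of these conditions unmet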
MLL AF4-AF9 inh: blocks AF4 peptide binding to human AF9. 0.47% of 350,000 active. AID 651704. P42568. AlphaScreen, biotin-AF4 peptide binding to FLAG-AF9. inhibition, % at 10 µM;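 active = every replicate reaching a set inhibition limit, whatever the replicate mean, cut at about 25% in these data; inconclusive = mean inhibition reaches that limit but some replicates miss it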;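 note: 0% = plate neutral control median and 100% = total signal loss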
ERAP1 HTS inh: blocks human ERAP1 aminopeptidase activity. AID 652197. Q9NZ08. inhibition, % at 10.7 µM. recombinant ERAP1, Leu-AMC fluorescence, 60 min. 0.15% of 340,000 active;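 active = mean replicate inhibition of at least 30%, or all replicates individually reaching that 30% level; inactive = mean below 30% and not every replicate reaching it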;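 note: 0% = neutral control wells and 100% = L-leucinethiol positive control wells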
Alpha interfer: AlphaScreen signal interference counter-screen hit; shares compounds with MLL AF4-AF9 inh; 45% of 530 active; AC50, µM (doses to about 12 µM), without a hit: at the top dose activity change, negative = inhibition; signal luminescence; AID 720494; cut-off not given, nearly all actives have AC50 up to about 14 µM
Starred values were filed as active, the others as inactive; ? = inconclusive; / = no result shown.

SMILES	SIRT5 block	S100A4 MyoIIA	E-selectin induc	rRNA inh HTS	MLL AF4-AF9 inh	ERAP1 HTS inh	others
COC(=O)[C@@H]1[C@@H](CO)[C@@H]2Cn3c(ccc(-c4ccncc4)c3=O)[C@H]1N2CCc1ccccc1	4	5	0	1	-1	0
COC(=O)[C@@H]1[C@@H](CO)[C@@H]2Cn3c(cccc3=O)[C@H]1N2C(=O)C1CCC1	0	-4	/	/	-2	0
Cc1ccc(OC(F)F)c(N2C(=O)C3C4CCC(O4)C3C2=O)c1 (stereo not given)	-5	7	35*	18	-5	-1
COc1ccc2c(c1)c(CCN)c(C)n2Cc1ccccc1	-5	1	/	-11	33*	-2	Alpha interfer=-30%
O=C(N/N=C/c1c(O)n(Cc2ccco2)c(=O)[nH]c1=O)c1ccccc1O	15*	6	4	2	7	14
CC(C)(C)n1nnnc1C(C1CC1)N1CCC2(CC1)C(=O)NCN2c1ccccc1 (stereo not given)	-6	-3	3	-16*	8	/
NCC(O)c1cc(O)c(O)cc1F (stereo not given)	-2	9	0	/	53*	1	Alpha interfer=-19%
CN1[C@@H]2CN(CC(F)(F)F)C[C@H]1C2c1ccc(Br)cc1 (stereo not given in full)	/	/	/	-4	/	/
Nc1ccc2ccc3cccc[n+]3c2c1	1	12	/	106	-9	2
CC=Cc1ccc2n(c1=O)C[C@H]1[C@H](CO)[C@@H](C(=O)N(C)C)[C@@H]2N1C (mixture of isomers)	-2	-1	0	10	0	3
CC(Cc1ccccc1)NC(=O)CN1CCCC1=O (stereo not given)	-7	1	/	6	-2	5
O=C1CNC[C@@H]2[C@H](c3ccc(Br)cc3)[C@H](CO)N12	-3	3	0	-4	-6	-6
COc1ccc(-n2c(/C=C3\C(=O)Nc4ccccc43)nc3ccccc3c2=O)cc1	112*	4	/	17	0	0
C=CCN1C(=S)N[C@@H]2c3ccccc3O[C@@]1(C)[C@@H]2C(=O)OCC	0	5	/	/	4	2
COC(=O)[C@@H]1[C@@H](CO)[C@@H]2Cn3c(ccc(-c4ccccc4)c3=O)[C@H]1N2CCc1ccccc1	16*	0	0	-2	-1	-1
COc1cccc(N2C(=O)NC(=O)/C(=C/c3ccc4c5c(cccc35)CC4)C2=O)c1	37*	-19	2	13	-2	5
COC(=O)[C@H]1[C@H](CO)[C@H]2Cn3c(ccc(C4=CCCCC4)c3=O)[C@@H]1N2CCc1ccccc1	-9	-3	0	-8	2	1
COC(=O)C[C@]1(C(=O)OC)CN(C#N)N(c2ccc(Cl)cc2)C12c1ccccc1-c1ccccc12	-2	1	/	18	/	4
CC(C)Nc1ccc(Nc2ccccc2)cc1	-2	-1	0	0	?	2	Alpha interfer=-29%
COC(=O)[C@H]1[C@H](CO)[C@H]2Cn3c(ccc(C4=CCCCC4)c3=O)[C@@H]1N2Cc1ccccn1	-14	9	0	-2	0	3
N#Cc1cccc(-c2ccc([C@H]3[C@H](CO)N4CCCCN(C(=O)Cc5ccncc5)C[C@@H]34)cc2)c1	-2	-8	0	-3	-2	0
Cc1ccc(OC(=O)N(C)C[C@@H]2OCc3ccccc3-c3c(n(C)c4ccccc34)C(=O)N([C@H](C)CO)C[C@@H]2C)cc1	3	0	2	2	5	-7
CCC(CO)(C(=O)OC1C[N+]2(C)CCC1CC2)c1ccccc1 (stereo not given)	-2	-6	-1	20	-2	72*
Cc1cc(OCC(=O)NC(Cc2ccc(Cl)cc2)C(=O)O)c2c3c(c(=O)oc2c1)CCCC3 (stereo not given)	/	-5	/	/	1	31*
CCN1CCN(c2ccc(N)cc2)CC1	6	20	0	13	82*	-3	Alpha interfer=4.5µM*
SMILES	SIRT5 block	S100A4 MyoIIA	E-selectin induc	rRNA inh HTS	MLL AF4-AF9 inh	ERAP1 HTS inh	others
CCN1CCN(c2ccc(N)cc2C)CC1	-6	-7	0	17	43*	5	Alpha interfer=12µM*
CCC(=O)N1N=C(c2c(O)n(CCc3ccccc3)c(=O)[nH]c2=O)CC1c1ccc(OC)c(OC)c1 (stereo not given)	-3	5	/	-28*	/	0
CS(=O)(=O)N1C[C@@H]2C(c3ccccc3)[C@H](C1)N2CC1CC1 (stereo not given in full)	/	/	/	0	/	/
COC(=O)[C@]1(C)C[C@H]1[C@H](NP(=O)(c1ccccc1)c1ccccc1)c1ccccc1	/	84*	0	-19	-2	3
COc1ccc(NC2(C#N)CCCCC2)cc1	/	4	5	5	0	/
C[n+]1c(-c2ccccc2)c2cc(N)ccc2c2ccc(N)cc21	3	126*	9	/	55*	9	Alpha interfer=8.5µM*
COCC#Cc1ccc([C@@H]2[C@H]3CN(C(=O)Cc4ccccn4)CCCCN3[C@H]2CO)cc1	-3	7	0	1	-8	-3
CCOC(=O)[C@]12Cc3cc4ccccc4cc3[C@H]1N(Cc1ccccc1)C(=O)c1ccccc12	27*	-17	1	-35	-11	/
N#Cc1cccc(-c2ccc([C@@H]3[C@H]4CN(C(=O)Cc5ccncc5)CCCCN4[C@H]3CO)cc2)c1	5	-17	0	-3	-5	1
O=C1NCN(c2ccccc2)C12CCN(C(c1nnnn1C1CCCCC1)C1CC1)CC2 (stereo not given)	-8	2	-1	21	2	/
CCCCCCOc1ccc(CN2CCN(C)CC2)cc1	-4	-3	/	-25*	4	1
CS(=O)(=O)N1CC2NC(C1)C2c1ccc(Br)cc1 (stereo not given)	/	/	/	-3	/	/
Cc1c(C(c2ccc(O)cc2)c2c(O)c3ccccc3oc2=O)c(=O)n(-c2ccccc2)n1C (stereo not given)	2	-2	1	-14*	-5	-3
c1cnc(N2CCNCC2)nc1	-1	0	0	2	-2	1
CN(c1ccc(O)cc1)c1ccc([N+](=O)[O-])c2nonc12	/	-7	0	-62	27*	9
O=C1CN=C(c2ccc(Br)cc2)c2c(sc3c2CCCC3)N1CCN1CCCCC1	-8	-3	/	-52	32*	-2	Alpha interfer=-37%
Cc1ccc(N2C(=O)NC(=O)/C(=C/c3ccoc3)C2=O)cc1	18*	-22	8	25	-1	1
CCCCN1CCC(C#N)(Nc2ccccc2)CC1	22*	-8	/	24	/	3
O=C(O)[C@H]1[C@H](CO)[C@H]2Cn3c(ccc(-c4ccncc4)c3=O)[C@@H]1N2C(=O)C1CC1	/	/	0	4	/	/
